# The list is not random: actives were taken first. Their share in the collection is about 1.6%.
# SENP1 inh: blocks the human SENP1 SUMO protease catalytic domain. Q9P0U3. recombinant SENP1 catalytic domain, CyPet-SUMO1-YPet FRET cleavage. inhibition, % at 10 µM. 360,000 compounds, 0.21% hits;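 active means inhibition at least 30% at 10 µM, raw YFP signal under a set limit, fluorescence ratio 0.5 to 1.5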;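 further: 0% = enzyme with DMSO and 100% = no enzyme wells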
#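 Controls: no-enzyme wells low, DMSO-plus-enzyme wells high control. Test system: human recombinant His6-tagged SENP1 catalytic domain enzyme. Reagent: SFCypet-SUMO1-SFYpet FRET protein substrate, 25 nM final. Doses: one dose per compound, 10 µM, 0.5% DMSO. Detection: FRET, CFP and YFP emission. Timing: 50 min reaction at room temperature.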
# HNF4A DNA FP: change in binding of human HNF4 alpha to DNA | P41235 | HNF4a-FITC DNA binding, fluorescence polarization, 1 h | activity change, % at 10 µM | 360,000 compounds, 0.3% hits | AID 1224865; in the data active means activity change above about 30%, passing the limit was not always enough
# Target sequence (P41235 whole entry, looked up): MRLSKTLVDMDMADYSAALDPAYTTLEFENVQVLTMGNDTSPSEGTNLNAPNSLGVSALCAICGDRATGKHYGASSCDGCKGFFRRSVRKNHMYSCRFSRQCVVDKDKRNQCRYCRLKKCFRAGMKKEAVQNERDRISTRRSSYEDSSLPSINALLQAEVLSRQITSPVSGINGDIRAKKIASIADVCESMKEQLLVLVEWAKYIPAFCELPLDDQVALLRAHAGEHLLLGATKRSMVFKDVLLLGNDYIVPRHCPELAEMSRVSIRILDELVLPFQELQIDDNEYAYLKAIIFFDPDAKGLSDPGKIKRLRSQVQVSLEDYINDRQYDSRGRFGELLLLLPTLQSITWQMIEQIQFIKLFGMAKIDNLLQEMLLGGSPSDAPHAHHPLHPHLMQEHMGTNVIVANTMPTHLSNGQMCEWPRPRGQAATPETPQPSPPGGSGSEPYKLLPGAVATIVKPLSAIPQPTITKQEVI
# Rpn11 block: inhibitors of human proteasome Rpn11; O00487; human 26S proteasome, Ub4-pepOG fluorescence polarization; 20S core pre-blocked with epoxomicin; inhibition, % at 20 µM; 360,000 compounds, 0.59% hits; AID 588493;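 active means inhibition at 20 µM, scaled to each plate's controls, above about 33%, limit read from the data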
# Target sequence (O00487 whole entry, looked up): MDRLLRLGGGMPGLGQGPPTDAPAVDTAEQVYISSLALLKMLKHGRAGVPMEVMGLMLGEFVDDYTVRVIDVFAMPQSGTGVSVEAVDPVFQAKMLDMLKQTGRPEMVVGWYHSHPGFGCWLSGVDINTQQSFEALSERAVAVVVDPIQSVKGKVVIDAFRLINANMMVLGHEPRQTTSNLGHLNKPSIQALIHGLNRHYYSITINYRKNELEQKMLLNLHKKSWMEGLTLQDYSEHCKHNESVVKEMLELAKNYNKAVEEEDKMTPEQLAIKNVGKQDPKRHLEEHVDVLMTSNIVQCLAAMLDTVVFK
# CSN deneddyl inh: inhibitors of human CSN-mediated cullin deneddylation | AID 651999 | Purified CSN, SCF-Nedd8-OG deneddylation, fluorescence polarization | 360,000 compounds, 0.38% hits | inhibition, % at 12.5 µM | Q92905;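 active means pattern-corrected inhibition above about 35%, with an unprinted fluorescence ratio check between 0.5 and 1.5, limit read from the data, passing the limit was not always enough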;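 further: 0% = enzyme with substrate and 100% = substrate without enzyme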
#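 test system = HEK293T-derived human Csn5 enzyme | amount = 0.24 nM Csn5 enzyme, final concentration | medium = Tris/NaCl/DTT buffer, pH 7.5 | schedule = 90 min reaction at room temperature | signal = FP | evaluation = inhibition of Csn5 cleavage, % | compound dosing = single dose of 12.5 µM compound with 0.25% DMSO | probe or stimulus = 10 nM SCFSkp2-Nedd8OG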
# TPT1 inh: blocks Candida albicans tRNA 2'-phosphotransferase; 300,000 compounds, 0.81% hits; inhibition, % at 5 µM; recombinant caTPT1, FP RNA substrate dephosphorylation;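 active means inhibition above the mean of all tested compounds plus 3 SD, set per screening campaign, cut at about 24% in these data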;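 further: plate controls were DMSO alone for no effect and ferristatin control at 100 nM for full effect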
# caTPT1 confirm: confirmation of Candida albicans TPT1 inhibitors; shares compounds with TPT1 inh; recombinant caTPT1, fluorescence polarization, RNase T1 coupled; inhibition, % at 5 µM; 2,400 compounds, 74% hits; AID 2149;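 active means inhibition above the primary screen limit, the mean inhibition of all tested compounds plus 3 SD, cut at about 25% in these data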
# RNase T1 counter: blocks Aspergillus oryzae RNase T1, a TPT1 counter-screen; shares compounds with TPT1 inh; RNase T1 cleavage, fluorescence polarization, 1536-well; inhibition, % at 5 µM; 2,400 compounds, 83% hits;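 active means inhibition above the solvent-only control well mean plus 3 SD, limit set per screening run, cut at about 23% in these data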;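 further: plate controls were DMSO wells with enzyme for no effect and wells without RNase T1 for full effect; inhibitors block cleavage so intact labeled substrate keeps polarization high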
# Rpn11 inh conf: confirmation of human proteasome Rpn11 inhibitors | inhibition, % at 20 µM | purified human 26S proteasome, Ub4-pepOG fluorescence polarization; proteasome pretreated with epoxomicin | shares compounds with Rpn11 block | 1,900 compounds, 29% hits
# MMP-2 counter-1: blocks human MMP-2, flagging nonselective RPN11 hits. shares compounds with Rpn11 block. recombinant MMP-2, FRET peptide cleavage fluorescence. inhibition, % at 20 µM. 1,900 compounds, 4% hits;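 further: human MMP-2 activated beforehand with APMA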
# Thrombin FP: thrombin (bovine) inhibition counter-screen; shares compounds with Rpn11 block; bovine thrombin cleavage of Ub4-pepOG, fluorescence polarization; inhibition, % at 20 µM; 1,900 compounds, 13% hits; AID 602333;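 active means mean inhibition at least 40% at 20 µM, or signal 3 deviations below plate average, so some actives read negative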;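 further: plate controls were thrombin with DMSO for no effect and buffer wells lacking thrombin for full effect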
# SENP1 inh conf: confirmation of human SENP1 SUMO protease inhibitors. 520 compounds, 34% hits. AID 651678. inhibition, % at 10 µM. recombinant SENP1, CyPet-SUMO1-YPet FRET cleavage. shares compounds with SENP1 inh; in the data active means inhibition mostly above about 35%, no sharp cut-off; inactive means mostly below about 32%;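 further: 0% = enzyme with DMSO and 100% = no enzyme control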
# SENP1 kinetic: SENP1 (human) inhibition, kinetic confirmation | 520 compounds, 26% hits | recombinant SENP1, CyPet-SUMO1-YPet FRET kinetic cleavage | inhibition, % at 10 µM | shares compounds with SENP1 inh | AID 651690; in the data active means inhibition mostly above about 32%, no sharp cut-off; inactive means mostly below about 29%;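 further: 0% = DMSO with enzyme and 100% = no enzyme substrate only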
# CSN deneddyl val: Csn5 (human) deneddylation inhibition, single-concentration validation; inhibition, % at 16.6 µM; 540 compounds, 62% hits; Csn5 deneddylation of SCF-Nedd8OG, fluorescence polarization, 90 min; shares compounds with CSN deneddyl inh; AID 720654; in the data active means inhibition above about 50%;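 further: 0% = DMSO with enzyme and 100% = no enzyme wells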
# MMP-2 counter-2: MMP-2 (human) inhibition, counter-screen for CSN hits. recombinant MMP-2, FRET substrate fluorescence, 60 min. shares compounds with CSN deneddyl inh. 540 compounds, 33% hits. inhibition, % at 16.6 µM;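 active means corrected plate-normalized z-score of 5 or more, or -5 or less, or inhibition of 15% or more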;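 further: plate controls were DMSO wells with enzyme for no effect and buffer wells lacking MMP-2 for full effect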
# Thrombin cntr: counter-screen for CSN deneddylation inhibitors: bovine thrombin inhibition; inhibition, % at 16.6 µM; shares compounds with CSN deneddyl inh; 540 compounds, 49% hits; bovine thrombin cleavage of Ub4-pepOG, fluorescence polarization;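 active means inhibition at or above a set limit, with a fluorescence interference ratio between 0.5 and a set maximum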
# Starred values were filed as active, the others as inactive; / = no result given; + = active, no number. Unless noted, no stated cut-off is given here; in the data, active means inhibition above about 40%; inactive means the rest.
SMILES,SENP1 inh,HNF4A DNA FP,Rpn11 block,CSN deneddyl inh,TPT1 inh,caTPT1 confirm,RNase T1 counter,CSN deneddyl val,MMP-2 counter-2,Thrombin cntr,others
Cc1ccc(C)c(S(=O)(=O)N2CCCCC2CCNC(=O)C(=O)NCc2ccco2)c1 (centres undefined),0.6,-2.0,-4.1,-1.2,-0.1,/,/,/,/,/,
CCOC(=O)CN1C(=O)S/C(=C/C=C/c2ccc(N(C)C)cc2)C1=O,44.6,45.7*,/,39.7*,87.2*,86.6*,88.4*,61.9*,-44.1*,65.6*,
CCCc1nc2oc3ccccc3c(=O)c2c(=O)n1-c1ccc(C)cc1,-6.3,-0.1,-0.1,-5.0,3.1,/,/,/,/,/,
CC(C)C(=O)N1CCC1(C)C(=O)Nc1ccc2[nH]ccc2c1 (centres undefined),0.2,2.6,2.9,1.7,/,/,/,/,/,/,
Clc1cccc(Cc2c(C3CCCCC3)nc3ccc(Cl)cn23)c1,-1.5,2.5,17.0,0.3,/,/,/,/,/,/,
CN(C)c1ccc(/C=C/C(=O)c2ccccc2O)cc1,57.2,27.3,/,70.3*,68.2*,55.4*,64.1*,92.5*,-19.5,65.4*,
COc1ccc(CCN(C)Cc2c(O)ccc3ccccc23)cc1OC,-0.8,-0.2,-17.0,3.0,9.3,/,/,/,/,/,
O=S(=O)(Nc1cc2nc3ccccc3nc2n1Cc1ccccc1)c1ccc(Cl)cc1,-27.6,-6.3,-1.6,69.6*,43.6*,38.7*,51.2*,76.8*,-6.8,2.8,
CCOc1ccc(N(C)c2ccc(/C=C3/SC(=S)NC3=O)cc2)cc1,-26.5,108.3,/,87.4*,114.7*,128.0*,127.4*,28.3,23.7*,65.9*,
N#C/C(=C\c1ccc(O)cc1)c1nc2ccccc2o1,-44.8,57.1*,/,47.6*,101.6*,113.9*,115.7*,114.0*,-13.1,38.9*,
O=C(O)c1cccc(Cn2c(Cl)c(/C=N/NC(=O)c3ccccc3Cl)sc2=O)c1,-3.7,-1.3,-2.9,-3.0,-0.2,/,/,/,/,/,
CN(C)c1ccc(/C=C/C(=O)c2ccc(O)cc2)cc1,-25.8,158.8,/,37.6,/,/,/,/,/,/,
CN(C)c1ccc(/C=C/C(=O)c2cccnc2)cc1,-30.9,2.6,/,48.7*,92.9*,100.1*,100.2*,52.3*,-43.2*,44.7*,
CCCN(CCC)CC(O)Cn1cc(/C=C/C(=O)c2cccs2)c2ccccc21 (centres undefined),-23.5,18.6,/,41.6*,61.4*,63.6*,71.9*,70.7*,-2.1,34.6*,
CCN(CC)c1ccc(-c2sc(Nc3ccccc3)n[n+]2-c2ccc(F)cc2)cc1,50.8,147.7,/,65.2*,94.7*,120.5*,116.7*,145.8*,6.2,-29.0,
O=C1NC(=Nc2ccccc2)S/C1=C\C=C\c1ccco1,-30.8,12.6,58.0*,73.6*,24.5*,22.6,34.2*,79.7*,9.7,14.0,Rpn11 inh conf=17.6;MMP-2 counter-1=52.5*;Thrombin FP=30.5
CC(C)CC[n+]1ccccc1/C=C/c1ccc(N(C)C)cc1,78.9,55.2*,/,37.8*,44.4*,49.2*,57.8*,88.3*,-57.6*,11.2,
O=C(CSc1nccc(=O)[nH]1)NCc1ccco1,-1.2,-10.8,-5.2,17.9,-1.9,/,/,/,/,/,
O=C1/C(=C\c2ccc(O)c(O)c2)N=C2CCCCCN12,24.3,31.7,/,38.5*,26.6*,44.8*,46.9*,69.1*,6.3,45.0*,
N=C1/C(=C\c2ccc(-c3cccc(C(=O)O)c3)o2)C(=O)N=C2SC=C(c3ccccc3)N12,-34.0,-6.5,107.8*,64.2*,66.4*,81.7*,91.6*,/,16.5*,28.6*,Rpn11 inh conf=149.4*;MMP-2 counter-1=26.7;Thrombin FP=50.8*
CCOc1c(C)cnc2c1c(=O)n(Cc1ccc(Cl)cc1)c(=O)n2C,-7.8,4.2,6.6,-0.3,-3.1,/,/,/,/,/,
COc1ccc(/C=N/NC(=O)c2nnn(-c3nonc3N)c2-c2cccc(OC)c2)cc1,0.6,-3.0,2.1,-0.7,1.7,/,/,/,/,/,
COc1ccc(/C=N/N2C(=O)CSC2=S)cc1Br,40.2*,61.0*,/,58.1*,37.5*,62.1*,69.6*,50.9*,5.4,54.2*,SENP1 inh conf=45.9*;SENP1 kinetic=31.1*
CCc1ccc(Nc2n[n+](-c3ccccc3)c(-c3ccc(N(CC)CC)cc3)s2)cc1,12.5,175.1,/,90.7*,104.8*,114.7*,112.3*,13.4,-78.7*,-84.2,
CCN1CCc2c(sc(NC(=O)c3cc4ccccc4cc3OC)c2C(N)=O)C1,-28.6,36.7*,72.1*,37.9*,46.1*,39.8*,45.6*,56.2*,-3.3,8.7,Rpn11 inh conf=75.1*;MMP-2 counter-1=-38.1;Thrombin FP=38.7
CCN1CCN(c2nc3c(c(=O)[nH]c(=O)n3C)n2CCSc2nc3ccccc3s2)CC1,-3.0,-1.0,2.1,0.0,2.6,/,/,/,/,/,
O=C(Nc1ccccc1)c1cn2ccccc2n1,2.6,-0.1,-6.6,-5.0,0.5,/,/,/,/,/,

# Screening data (PubChem BioAssay)
